Results taken from ChEMBL document CHEMBL1806465, “Synthesis and biological evaluation of 4-nitro-substituted 1,3-diaryltriazenes as a novel class of potent antitumor agents” (Eur J Med Chem, 2011).
The source made the active and inactive calls. No cut-off for these calls is given here.

Assays:
HeLa [1] = assay: Cell cycle arrest in human HeLa cells assessed as accumulation at G0/G1 phase at 21 uM after 72 hrs by propidium iodide staining -based flow cytometry (reference value: 66.9 %); assay type: functional
Method in brief: (§1)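 HeLa seeded at 100 000 cells/well, treated next day with 0.78, 7 or 21 µM for 24, 48 or 72 h. Adherent plus floating cells collected, PBS-washed, fixed overnight in 70% ethanol at −20 °C, RNase A 30 µg/ml 1 h RT, propidium iodide 16.7 µg/ml 30 min dark; DNA content by flow cytometry, phase percentages including subG1 reported.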

SW-620 = assay: Cytotoxicity against human SW620 cells after 72 hrs by MTT assay; assay type: functional, cell-based; conditions: SW-620, 72 h
Method in brief: (§2)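 MTT assay: 3000 cells/well seeded, compound added next day, each concentration in quadruplicate, 72 h at 37 °C; medium replaced with 20 µg MTT/well for 4 h, formazan dissolved in DMSO, OD 545 nm. […] Fibroblasts: normal skin fibroblasts from donor, DMEM/10% FBS, used at 32 and 36 population doublings.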

HeLa [2] = assay: Cell cycle arrest in human HeLa cells assessed as accumulation at subG1 phase at 21 uM after 24 hrs by propidium iodide staining -based flow cytometry (reference value: 9.4 %); assay type: functional; method in brief: as §1
HeLa [3] = assay: Induction of ER stress in human HeLa cells assessed as expression of CHOP and Grp78
HeLa [4] = assay: Induction of Grp78 expression in human HeLa cells at 7 uM up to 8 hrs by Western blot analysis; assay type: functional, cell-based
Method in brief: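 Logarithmically growing HeLa cells were exposed to varying concentrations for 48 h, or to 7 µM for varying times. Cell extracts were run on 10% SDS gels and transferred to nitrocellulose. Membranes were blocked in 5% milk and probed with anti-Grp78 (1:1000, overnight, 4 °C), then an HRP secondary (1:5000, 2 h, RT). Detection was by ECL, with ERK2 reprobing as the loading control.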

HeLa [5] = assay: Induction of apoptotis in human HeLa cells assessed as cleavage of procaspase 3 at 7 uM after 48 hrs by Western blot analysis; assay type: functional, cell-based
Method in brief: (§3)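 HeLa cells were treated for 48 h at 7 µM and analysed by Western blot (10% SDS gels, nitrocellulose, HRP secondary, ECL, ERK2 loading control) for cleavage of apoptotic proteins. Antibodies: anti-PARP 1:4000; anti-caspase-3 and anti-caspase-8 1:1000; rabbit polyclonal anti-caspase-9 1:1000.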

HeLa [6] = assay: Induction of apoptotis in human HeLa cells assessed as cleavage of procaspase 8 at 7 uM after 48 hrs by Western blot analysis; assay type: functional, cell-based; method in brief: as §3
HeLa [7] = assay: Cell cycle arrest in human HeLa cells assessed as accumulation at G0/G1 phase at 0.78 uM after 24 hrs by propidium iodide staining -based flow cytometry (reference value: 60.6 %); assay type: functional; method in brief: as §1
HeLa [8] = assay: Cell cycle arrest in human HeLa cells assessed as accumulation at subG1 phase at 0.78 uM after 24 hrs by propidium iodide staining -based flow cytometry (reference value: 9.4 %); assay type: functional; method in brief: as §1
[9] = Therapeutic index, ratio IC50 for human SW480 cells to IC50 for normal human fibroblasts; assay type: cell-based; conditions: SW480 cells versus normal human fibroblasts, read-out: Ratio IC50
Method in brief: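 IC50 values came from an MTT assay. Cells were seeded at 3000 per well and dosed the next day, with each concentration in quadruplicate. After 72 h at 37 °C, MTT (20 µg/well) was added for 4 h; formazan was dissolved in DMSO and read at 545 nm. Each experiment was done three times. Normal skin fibroblasts were used at 32 and 36 population doublings. T.I. = tumor-cell IC50 / fibroblast IC50.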

HeLa [10] = assay: Cell cycle arrest in human HeLa cells assessed as accumulation at G2/M phase at 7 uM after 72 hrs by propidium iodide staining -based flow cytometry (reference value: 9.7 %); assay type: functional; method in brief: as §1
HeLa [11] = assay: Cell cycle arrest in human HeLa cells assessed as accumulation at S phase at 0.78 uM after 72 hrs by propidium iodide staining -based flow cytometry (reference value: 23.5 %); assay type: functional; method in brief: as §1
HeLa [12] = assay: Induction of CHOP expression in human HeLa cells at 0.09 to 7 uM after 48 hrs by Western blot analysis; assay type: functional, cell-based
Method in brief: (§4)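 Log-phase HeLa exposed to a concentration series for 48 h, or to 7 µM over a time course. Extracts resolved on 10% SDS gels, blotted to nitrocellulose, blocked 5% milk; anti-CHOP 1:1000 in 5% BSA overnight at 4 °C, HRP secondary 1:5000 2 h RT, ECL detection; ERK2 reprobe as loading control.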

HeLa [13] = assay: Cell cycle arrest in human HeLa cells assessed as accumulation at G2/M phase at 21 uM after 72 hrs by propidium iodide staining -based flow cytometry (reference value: 9.7 %); assay type: functional; method in brief: as §1
HeLa [14] = assay: Induction of apoptotis in human HeLa cells assessed as cleavage of apoptotic protein PARP at 7 uM after 48 hrs by Western blot analysis; assay type: functional, cell-based; method in brief: as §3
HeLa [15] = assay: Cell cycle arrest in human HeLa cells assessed as accumulation at subG1 phase at 7 uM after 24 hrs by propidium iodide staining -based flow cytometry (reference value: 9.4 %); assay type: functional; method in brief: as §1
HeLa [16] = assay: Induction of CHOP expression in human HeLa cells at 7 uM after 16 to 48 hrs by Western blot analysis; assay type: functional, cell-based; method in brief: as §4
HeLa [17] = assay: Cell cycle arrest in human HeLa cells assessed as accumulation at G0/G1 phase at 0.78 uM after 72 hrs by propidium iodide staining -based flow cytometry (reference value: 66.9 %); assay type: functional; method in brief: as §1
RT-112 = assay: Cytotoxicity against human RT112 cells after 72 hrs by MTT assay; assay type: functional, cell-based; conditions: RT-112, 72 h; method in brief: as §2
HeLa [18] = assay: Cell cycle arrest in human HeLa cells assessed as accumulation at S phase at 7 uM after 48 hrs by propidium iodide staining -based flow cytometry (reference value: 26.3 %); assay type: functional; method in brief: as §1
HeLa [19] = assay: Cell cycle arrest in human HeLa cells assessed as accumulation at G2/M phase at 21 uM after 48 hrs by propidium iodide staining -based flow cytometry (reference value: 9.9 %); assay type: functional; method in brief: as §1
HeLa [20] = assay: Cell cycle arrest in human HeLa cells assessed as accumulation at G2/M phase at 21 uM after 24 hrs by propidium iodide staining -based flow cytometry (reference value: 11.7 %); assay type: functional; method in brief: as §1
HeLa [21] = assay: Cell cycle arrest in human HeLa cells assessed as accumulation at subG1 phase at 21 uM after 48 hrs by propidium iodide staining -based flow cytometry (reference value: 8.5 %); assay type: functional; method in brief: as §1
Nucleic Acid = assay: Binding affinity to calf thymus DNA assessed as change in melting temperature at compound to DNA ratio of 0.3; assay type: nucleic-acid assay; conditions: Bos taurus
Method in brief: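 ct-DNA sonicated, filtered, in Na-cacodylate buffer pH 7, I = 0.05 mol dm-3, 2 x 10^-5 mol dm-3 (as phosphate, ε260 = 6600); compound/DNA ratio 0.3. Absorbance at 260 nm followed versus temperature, compound absorbance subtracted, curves normalized. Tm taken from first-derivative maximum, confirmed by tangent method; ΔTm = Tm(complex) − Tm(free DNA), mean of ≥2 runs, error ±0.5 °C.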

HeLa [22] = assay: Cell cycle arrest in human HeLa cells assessed as accumulation at G0/G1 phase at 7 uM after 72 hrs by propidium iodide staining -based flow cytometry (reference value: 66.9 %); assay type: functional; method in brief: as §1

- Activity (Nucleic Acid): inactive
Structure (SMILES): CC(=O)N(/N=N/c1ccc([N+](=O)[O-])cc1Cl)c1ccc([N+](=O)[O-])cc1Cl
- Activity (HeLa [1]): 79%
- IC50 (SW-620): 0.45 µM
- Activity (HeLa [2]): 16.4%
- Activity (HeLa [3]): Active
- Activity (HeLa [4]): inactive
- Activity (HeLa [5]): Active
- Activity (HeLa [6]): Active
- Activity (HeLa [7]): 74.4%
- Activity (HeLa [8]): 8.7%
- selectivity ratio [9]: 0.038
- Activity (HeLa [10]): 7.6%
- Activity (HeLa [11]): 32.5%
- Activity (HeLa [12]): Active
- Activity (HeLa [13]): 8.4%
- Activity (HeLa [14]): Active
- Activity (HeLa [15]): 13.2%
- Activity (HeLa [16]): Active
- Activity (HeLa [17]): 59.1%
- IC50 (RT-112): 7.2 µM
- Activity (HeLa [18]): 14.2%
- Activity (HeLa [19]): 11.9%
- Activity (HeLa [20]): 10.5%
- Activity (HeLa [21]): 46.5%
- Activity (HeLa [22]): 77.1%
